What all share (type): functional, cell-based
For experiment [1], the system named is HL-60. Description: Cytotoxicity against human HL60 cells by MTT assay. In a few lines:
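HL-60 cells grown in suspension in RPMI-1640 with 10% heat-inactivated FBS, penicillin 100 units/mL and streptomycin 100 μg/mL, at 37 °C in humidified 95% air/5% CO2. Density kept below 1 × 10^6 cells/mL. Viability read by MTT; IC50 (μM) given as mean ± spread.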
A general note: Formazan colour is commonly taken as a measure of viable cells.

Experiment [2] has as its system HL-60. Kind of experiment: Induction of apoptosis in human HL60 cells assessed as activation of caspase 3 after 12 hrs. A digest of the protocol:
(§1)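 HL-60 cells exposed to increasing concentrations for 12 h, then harvested. Cytosolic or total lysates assayed with colorimetric substrates, DEVD-pNA for caspase-3 and IETD-pNA for caspase-8. Activity expressed as x-fold over untreated control. A representative experiment run in duplicate.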

Experiment [3] relates to HL-60. Description: Induction of apoptosis in human HL60 cells assessed as activation of caspase 8 at after 12 hrs. A digest of the protocol: as §1
Experiment [4] relates to HL-60. Description: Induction of apoptosis in human HL60 cells assessed as cleavage of PARP-1 after 12 hrs by Western blot analysis. In a few lines: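 HL-60 cells treated for 12 h at the indicated concentrations. Total lysates immunoblotted with a PARP-1 monoclonal antibody that detects the native 116 kDa and cleaved 85 kDa forms. Etoposide 10 μM served as positive control.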
On the technique in general: Immunoblotting shows a protein as a band on a membrane.

The test system of experiment [5] is HL-60. Description: Induction of apoptosis in human HL60 cells assessed as nuclear chromatin condensation by Hoechst 33258 based fluorescent microscopy. In a few lines: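 HL-60 cells cultured 12 h without or with the indicated doses, then stained with Hoechst 33258. Condensed/fragmented chromatin scored by fluorescence microscopy as the percentage of apoptotic cells. Etoposide 10 μM as positive control. Points are the average (±SE) of triplicates from a representative experiment.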

Experiment [6] relates to HL-60. Description: Induction of apoptosis in human HL60 cells assessed as accumulation […] at 30 uM after 12 hrs by flow cytometry. A digest of the protocol:
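HL-60 cells incubated at 30 μM for 12 h. DNA content analysed by flow cytometry to follow the diploid-to-hypodiploid shift and the cell-cycle phase distribution.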

pIC50: −log10 of the molar value. Calls of active or inactive are those of the source. The rule behind the calls is not given here.

In general, pIC50 refers to the negative decadic logarithm of the IC50, by convention in mol/L. A higher pIC50 goes with a low IC50.

Take `CC(=O)OC/C1=C/CC[C@@]2(C)O[C@@H]2[C@@H](OC(C)=O)[C@@H](C(C)C)[C@H](OC(C)=O)C1`: in experiment [1], the pIC50 was 3.53.
Same read-out and setting: the same measure for `CC(=O)O[C@@H]1/C=C(\C)CC[C@H]2O[C@@]2(C=O)C[C@@H](OC(C)=O)[C@@H]1C(C)C` [PULICANARAL A]: 3.94; for `CC(=O)O[C@H]1[C@@H](C(C)C)[C@H](OC(C)=O)C[C@]2(C=O)O[C@@H]2CC[C@@]2(C)O[C@@H]12` [PULICANARAL B]: 3.58.
In the case of `C=C1CC[C@@H](C(C)C)[C@H]2[C@@H]1CC[C@@H]2C(=O)CO` [PULIOPLOPANONE A], in experiment [1], the pIC50 was 3.62.
Regarding `C=C1CC/C=C(/COC(C)=O)C[C@@H](OC(C)=O)[C@H](C(C)C)[C@H](OC(C)=O)C1=O` [TRIACETOXY PULICANONE], the result in experiment [2], in experiment [3], in experiment [4] and in experiment [6] was Active. Also, the pIC50 in experiment [1] is 4.70. Besides, the Activity entry in experiment [5] was “Dose-dependent effect”.
